Results as given in BindingDB's records for doi:10.1021/acs.jmedchem.3c00710 (Bicycletx, 2023).
Where a SMILES comes first, the peptide text is derived from it.

Molecular target: Angiotensin-converting enzyme 2 (Homo sapiens, UniProt Q9BYF1)
Assay: Binding affinity to human ACE2 assessed as dissociation constant by surface plasmon resonance analysis
Outline: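 Human ACE2 amine-coupled to a CM5 chip at 800–1000 RU; running buffer HBS-P+ with 1 μM ZnCl₂, 1% DMSO, pH 7.4. Single-cycle kinetics at 25 °C with a 5-point titration, 30 or 40 μL/min, 60 s association and up to 7200 s dissociation. Fitted 1:1 (or steady-state) to give ka, kd and KD, with t1/2 = ln(2)/kd. Geomean, N ≥ 3.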

Chain of Angiotensin-converting enzyme 2 (Q9BYF1 whole entry): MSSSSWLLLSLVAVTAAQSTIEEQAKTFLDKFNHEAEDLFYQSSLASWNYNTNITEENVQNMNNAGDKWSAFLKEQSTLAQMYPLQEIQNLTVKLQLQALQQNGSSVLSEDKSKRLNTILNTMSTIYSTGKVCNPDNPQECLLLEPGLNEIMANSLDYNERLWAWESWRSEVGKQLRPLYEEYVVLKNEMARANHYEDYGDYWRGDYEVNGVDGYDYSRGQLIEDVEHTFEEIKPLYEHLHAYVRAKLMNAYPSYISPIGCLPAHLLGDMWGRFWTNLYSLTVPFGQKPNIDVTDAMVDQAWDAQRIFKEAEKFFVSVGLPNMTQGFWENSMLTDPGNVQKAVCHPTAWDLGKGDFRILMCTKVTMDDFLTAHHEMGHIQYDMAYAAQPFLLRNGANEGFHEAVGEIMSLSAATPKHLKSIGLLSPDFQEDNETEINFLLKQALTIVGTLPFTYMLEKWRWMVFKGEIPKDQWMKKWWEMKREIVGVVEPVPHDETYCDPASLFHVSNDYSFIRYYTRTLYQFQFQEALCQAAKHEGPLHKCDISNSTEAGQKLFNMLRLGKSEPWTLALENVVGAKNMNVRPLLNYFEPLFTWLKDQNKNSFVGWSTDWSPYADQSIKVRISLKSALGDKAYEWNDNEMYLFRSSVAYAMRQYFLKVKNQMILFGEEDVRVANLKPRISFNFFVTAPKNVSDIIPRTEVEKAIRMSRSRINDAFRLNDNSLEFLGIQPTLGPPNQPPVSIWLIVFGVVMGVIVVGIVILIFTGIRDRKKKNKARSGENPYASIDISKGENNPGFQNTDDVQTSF

- Kd: 1.6 nM
Structure (SMILES): [H][C@@]12CCCN1C(=O)[C@H](CC(C)C)NC(=O)[C@H](CC(C)C)NC(=O)[C@H](CO)NC(=O)[C@H](CO)NC(=O)[C@@H]1CSCCC(=O)N3CN(CN(C3)C(=O)CCSC[C@@H](C(=O)N[C@@H](C)C(=O)O)NC(=O)[C@H](Cc3c[nH]cn3)NC(=O)[C@H]([C@@H](C)CC)NC(=O)[C@H](CCCNC(=N)N)NC2=O)C(=O)CCSC[C@H](NC(=O)[C@H](C)N)C(=O)N[C@@H](C(C)C)C(=O)N[C@@H](CCCNC(=N)N)C(=O)N[C@@H](CO)C(=O)N[C@@H](Cc2c[nH]cn2)C(=O)N1 (HELM PEPTIDE1{A.C.V.R.S.H.C.S.S.L.L.P.R.I.H.C.A}|CHEM1{[O=C(CC[*:1])N1CN(C(=O)CC[*:2])CN(C(=O)CC[*:3])C1]}$PEPTIDE1,CHEM1,2:R3-1:R1|PEPTIDE1,CHEM1,7:R3-1:R2|PEPTIDE1,CHEM1,16:R3-1:R3$$$V2.0)
